Screening data (PubChem BioAssay)
FN deposition inh – fibronectin deposition inhibition | AH1F fibroblasts, Alexa488-fibronectin deposition fluorescence, overnight | 0.086% of 350,000 active | AID 743247 | inhibition, % at 12.6 µM;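 active = mean inhibition across replicates of 30% or more, regardless of how many single replicates reach that level; inconclusive = mean under 30% yet at least half of replicates reach 30%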;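 also: positive control wells lacked labelled fibronectin entirely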
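Measured by – fluorescence 485/525 nm · System – AH1F fibroblast monolayer, labelled fibronectin deposition · Amount – 10000 cells per well · Buffer or medium – serum-reduced DMEM (2% serum) · Doses – single dose, pinned · Also added – fluorescent fibronectin at 24 nM final · Schedule – 1 h cell attachment, overnight exposure to compound and label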
TWEAK-Fn14 inh – TWEAK-Fn14 signaling inhibition. AID 1159606. TWEAK-stimulated Fn14 reporter cells, luciferase luminescence, 8 h. 2% of 360,000 active. inhibition, % at 10 µM; in the data active = inhibition above about 50%
Xi reactivation – reactivates the inactive X chromosome in mouse fibroblasts; 0.055% of 360,000 active; activation, % at 7.58 µM; AID 743238; XiGFP mouse fibroblasts, % GFP-positive cells imaging, 3 d; cells co-treated with 5-aza-dC sensitizer; scaled so ellipticine positive control = 100%;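 active = mean normalized replicate activation at least 10% and every replicate at or above 10%; inconclusive = only one of the two criteria met; inactive = mean below 10% and not all replicates reach 10%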;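 also: 0% = median of on-plate neutral control wells and 100% = ellipticine 6 µM median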
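System: XiGFP fibroblasts, SV40-immortalized. Medium: DMEM plus 5-aza-dC sensitizer. Doses: single point. Timing: 3 d treatment, 15 min room-temperature fixation. Control set: ellipticine 6 µM.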
LGR2 antag – inhibitors of bursicon-induced Drosophila LGR2 receptor cAMP signaling; 0.35% of 380,000 active; AID 720647; HEK293 LGR2, CRE-luciferase, bursicon-stimulated, 4 h; inhibition, % at 9.99 µM;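 active = drop in luminescence signal, shown as inhibition above about 50% in the replicate tests, limit read from the data, passing the limit was not always enough; inconclusive = probably only some replicates passing the limit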;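 also: agonist challenge used bursicon conditioned medium at about half maximal strength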
EWS-Fli block – EWS/Fli transcriptional activity inhibition; inhibition, % at 12.6 µM; A673 NR0B1-luciferase reporter, viability-normalised; AID 651661; 0.67% of 350,000 active;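 active = mean inhibition of at least 50% after viability correction, with every replicate also passing that limit; inconclusive = mean reaches 50% but only one of two replicates passes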;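 also: firefly luciferase signal divided by Alamar Blue viability fluorescence both relative to DMSO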
TROY NFkB inh – inhibitors of TROY-dependent NF-kB signaling; Q293 LMP1-TROYcd NF-kB luciferase reporter, 4 h; inhibition, % at 10 µM; 0.98% of 360,000 active;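 active = compounds whose plate-normalised and pattern-corrected inhibition of the luciferase reporter signal at the single screening dose is 50% or more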
Numbers without * were called inactive; ? = inconclusive; nt = not tested or not shown. Sampled rows, rich in hits. Any-hit rate of the full collection: about 2.3%.

SMILES | FN deposition inh | TWEAK-Fn14 inh | Xi reactivation | LGR2 antag | EWS-Fli block | TROY NFkB inh
Cc1cc(C(=O)N/N=C/c2cc([N+](=O)[O-])ccc2O)c2ccccc2n1 | nt | 10 | nt | 15 | nt | 21
COc1ccc(NC(=O)Nc2nnc(-c3cccs3)s2)cc1 | 3 | -33 | 1 | -55 | -98 | -59
CC=Cc1ccc2n(c1=O)C[C@@H]1[C@@H](CO)[C@H](C(=O)NCCc3ccncc3)[C@H]2N1CCc1ccccc1 (mixture of isomers) | nt | nt | 0 | 5 | -6 | nt
COc1ccc(NC(=O)CSc2nc3ccccc3c(=O)n2CCNC(C)=O)c(OC)c1 | 8 | 0 | nt | 3 | nt | 5
COCC(=O)Nc1ccc2c(c1)C(=O)N(C)C[C@@H](OC)[C@H](C)CN(C(C)=O)[C@@H](C)CO2 | nt | nt | 1 | 9 | 7 | nt
CCCN(CCC)S(=O)(=O)c1ccc(N2CCCC2=O)c([N+](=O)[O-])c1 | -5 | -18 | 0 | 9 | 2 | -5
COc1ccccc1C#Cc1ccc([C@H]2[C@@H](C#N)N(C(=O)C3CCCCC3)[C@H]2CO)cc1 | 16 | nt | 0 | nt | 63* | nt
CCC(C)(C)c1ccc2c(c1)C(=O)c1ccccc1C2=O | 3 | 61* | 0 | -39 | nt | 48
COc1cc2c(c(OC)c1OC)-c1ccc(OC)c(=O)cc1C(NC(C)=O)CC2 (stereo unspecified) | nt | -23 | 1 | 8 | 64* | 24
C[C@@H]1CN([C@@H](C)CO)C(=O)c2cc(C3=CCCCC3)cnc2O[C@@H]1CN(C)C(=O)NC1CCCC1 | nt | nt | -1 | 3 | 2 | nt
CC1=CN2C(=N)/C(=C/c3ccc(C)o3)C(=O)N=C2S1 | -2 | 66* | 0 | 37 | nt | 16
O=C(CN1C(=O)NC2(CCCC2)C1=O)Nc1nc(-c2ccc(F)c(F)c2)cs1 | -6 | -3 | 0 | 12 | -3 | 0
Cc1nc(Nc2ccc(Cl)cc2)c2nnn(Cc3ccccc3)c2n1 | 6 | 27 | 0 | -2 | 1 | 26
O=C(/C=C/c1cccc(F)c1)N1CCc2ccccc21 | 2 | 15 | 0 | 54* | nt | -36
CCN(CC)S(=O)(=O)c1ccc(NC(=O)C2CC(=O)N(c3ccc4c(c3)OCCO4)C2)cc1 (stereo unspecified) | 1 | 60* | 0 | 7 | 14 | 7
Cc1cc(N)n2ncc(-c3ccccc3)c2n1 | nt | -9 | nt | nt | nt | -45
COc1ccc(NC(=O)Nc2ccc3c(c2)C(=O)N([C@H](C)CO)C[C@H](C)[C@H](CN(C)S(C)(=O)=O)O3)cc1 | 7 | nt | -1 | 16 | 0 | nt
COc1ccc2cc(C(N)=O)c(=Nc3ccc(C)cc3)oc2c1 | 1 | 67* | 0 | -13 | -58 | 7
N#CC(C#N)=C1C=CC=CN1/C(=C\c1ccco1)C(=O)c1ccc(Br)cc1 | -7 | 92* | ? | 23 | nt | 78*
CS(=O)(=O)N1CC2(C1)[C@@H](c1ccccc1)[C@H](CO)N2C(=O)C1CCC1 | nt | nt | 0 | -3 | nt | nt
Cc1ccc(/C=N/Nc2ccc(C(=O)O)cc2)s1 | 7 | 11 | 0 | 90* | 67* | -9
Cc1cccn2cc(-c3ccc(Cl)cc3)nc12 | -4 | 53* | 0 | 18 | 28 | 9
Cc1cc(OCc2nc(N)nc(N)c2-c2ccc(Cl)c(Cl)c2)ccc1[N+](=O)[O-] | 34* | 30 | 2 | 22 | 63* | 15
O=C1N=C(N2CCCC2)S/C1=C\C=C\c1ccccc1 | 0 | 77* | 0 | nt | -36 | 72*
CCOC(=O)c1c(C)oc2c1c1c(c3ccccc32)OCN(Cc2cccnc2)C1 | nt | -25 | nt | nt | nt | 28
SMILES | FN deposition inh | TWEAK-Fn14 inh | Xi reactivation | LGR2 antag | EWS-Fli block | TROY NFkB inh
C[C@@H]1CN([C@@H](C)CO)C(=O)c2cc(NC(=O)Nc3cccc4ccccc34)ccc2O[C@@H]1CN(C)CC1CCCCC1 | nt | nt | 0 | -21 | 77* | nt
Cc1ccc(N=Nc2ccc(O)c3ncccc23)cc1 | 13 | -81 | 1 | nt | 41 | -33
CN(C)C(=O)C[C@H]1CC[C@H]2[C@@H](COc3ccc(NC(=O)C4CCC4)cc3C(=O)N2C)O1 | -4 | nt | 0 | -6 | 2 | nt
O=C(CN1CCN(S(=O)(=O)c2ccccc2)CC1)NC(=O)NCc1ccco1 | 3 | 94* | 0 | 14 | -2 | -10
CN(c1cccc(NC(=O)CN(c2ccc(C34CC5CC(CC(C5)C3)C4)cc2)S(C)(=O)=O)c1)S(C)(=O)=O | nt | 61* | nt | nt | nt | 23
c1ccc(-c2nnc(SCc3ccncc3)o2)cc1 | -2 | -45 | 0 | -20 | -48 | -47
COc1ccccc1-c1noc(-c2cccs2)n1 | nt | -11 | nt | -102 | -97 | -72
COc1ccc(C(C)=O)cc1CSc1nnc(C)s1 | nt | 6 | nt | nt | nt | 11
O=C1NC2(NN1c1ccccc1)C1CC3CC(C1)CC2C3 (stereo unspecified) | nt | 88* | nt | 15 | nt | nt
C[C@H]1CN([C@@H](C)CO)S(=O)(=O)c2ccc(C#CC3CCCC3)cc2O[C@H]1CN(C)C(=O)c1cccc(F)c1 | nt | nt | -1 | 8 | -2 | nt
COCCCN(C(=O)c1ccc2ccccc2n1)c1c(N)n(Cc2ccccc2)c(=O)[nH]c1=O | 37* | -12 | 0 | -36 | -47 | -35
O=C(O)c1cnc(-c2ccccc2)nc1Sc1ccc(Cl)cc1Cl | nt | -17 | nt | nt | nt | 61*
N#CC1=C(c2ccccc2)/C(=C/c2ccccc2)OC1=O | nt | 83* | nt | -12 | nt | -6
CCN(CC)c1ccc2nc3ccccc3[n+](CC)c2c1 | nt | 64* | nt | nt | nt | 25
COc1ccc(C(=O)NC2CC2)cc1OC1CCN(Cc2cc(C)c(C)cc2C)CC1 | 5 | 88* | 0 | -10 | 9 | 16
O=C(/C=C/c1cccc(F)c1)OCC(=O)N1CCCc2ccccc21 | 2 | 7 | 0 | 6 | -3 | -23
CCOC(=O)c1sc2ccccc2c1NC(=O)c1coc2ccccc2c1=O | 3 | 57* | 0 | -12 | nt | 30
Cc1cccc(NC(=S)N/N=C/c2cccc(O)c2)c1C | 14 | 0 | 0 | -3 | 64* | -6
Cc1cccc(-c2ccc([C@H]3[C@@H](CO)N4CCCCN(C(=O)c5ccncc5)C[C@H]34)cc2)c1 | nt | nt | 0 | 3 | 0 | nt
O=C(N/N=C/c1ccc(-c2cccc(C(F)(F)F)c2)o1)c1ccccc1O | -11 | 12 | 0 | 27 | nt | 10
COCCn1c(C)cc(C2=NNC(=Nc3ccccc3)SC2)c1C | nt | 76* | nt | nt | nt | 82*
FCCCOc1ccc(-c2nccc(-c3ccccn3)n2)cc1 | 0 | -40 | 0 | -46 | -22 | -35
Cc1ccc2nc3sc(C(=O)Nc4c(C)[nH]c(=O)[nH]c4=O)c(N)c3cc2c1 | nt | 53* | nt | -7 | nt | 8
